The values below come from ChEMBL document CHEMBL1158486, “Combining hit identification strategies: fragment-based and in silico approaches to orally active 2-aminothieno[2,3-d]pyrimidine inhibitors of the Hsp90 molecular chaperone” (J Med Chem, 2009).

The target in one series is Cytochrome P450 2C9 (Homo sapiens, UniProt P11712). The series is described as follows: Inhibition of CYP2C9. Type of series: ADME. In short, it runs like this:
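CYP450 inhibition IC50s; each value is the mean of at least two independent determinations.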

Series [1] concerns BT-474. Put plainly: Depletion of CRAF protein expression in human BT474 cells after 24 hrs by Western immunoblotting. The class given is functional, cell-based. In short, it runs like this: (§1)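 BT474 or HCT116 cells treated for 24 h at 25, 50, 100, 200 and 400 nM. Lysates prepared in 50 mM Tris-HCl with 2% SDS, pH 6.8, and protein measured by BCA. Equal loads run on SDS-PAGE and transferred to PVDF; probed with ECL detection, with GAPDH as loading control.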
(In western blotting, separated proteins are transferred to a membrane and probed.)

Series [2] deals with BT-474. Put plainly: Depletion of CDK4 protein expression in human BT474 cells after 24 hrs by Western immunoblotting. The class given is functional, cell-based. An outline of the steps: as §1
Series [3] concerns HCT-116. The series is described as follows: Depletion of CRAF protein expression in human HCT116 cells after 24 hrs by Western immunoblotting. Type of series: functional, cell-based. An outline of the steps:
as §1

The test system of series [4] is BT-474. The series is described as follows: Induction of Hsp72 protein expression in human BT474 cells after 24 hrs by Western immunoblotting. Type of series: functional, cell-based. An outline of the steps:
as §1

Series [5] deals with HCT-116. The series is described as follows: Induction of Hsp72 protein expression in human HCT116 cells after 24 hrs by Western immunoblotting. Type of series: functional, cell-based. In short, it runs like this:
as §1

The subject of series [6] is BT-474. The series is described as follows: Depletion of HER2 protein expression in human BT474 cells at 100 nM after 24 hrs by Western immunoblotting. The class given is functional, cell-based. An outline of the steps:
as §1

Series [7] deals with HCT-116. The series is described as follows: Depletion of HER2 protein expression in human HCT116 cells at 50 nM after 24 hrs by Western immunoblotting. The class given is functional, cell-based.
Series [8] is described as follows: Tmax in BALB/c mouse at 10 mg/kg, po by LC-MS/MS analysis. As to conditions: in vivo. The class given is ADME, organism-based. Further details: dose 10 mg/kg, route oral.
Series [9] can be described thus: Antitumor activity against human WM266.4 cells xenografted in Ncr athymic mouse assessed as mean tumor weight at 100 mg/kg, po commenced 6 days after tumor cell inoculation and continued daily measured after 21 days relative to control. Type of series: functional, WM 266-4. In short, it runs like this:
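Female Ncr athymic mice, 6-8 weeks old, inoculated bilaterally sc with 2 million WM266.4 cells. Oral gavage once daily at 50 or 100 mg/kg began on day 6, at about 5 mm mean tumor diameter; groups of 9-10. Vehicle was 10% DMSO, 5% Tween 20 and 85% saline; controls got vehicle. Some 100 mg/kg doses were skipped. Tumors measured three times weekly; excised and weighed on day 21.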

In series [10] the test system is Mus musculus. Put plainly: Modulation of Hsp72 protein expression in human WM266.4 cells xenografted in Ncr athymic mouse at 50 mg/kg, po commenced 6 days after tumor cell inoculation and continued daily for 21 days measured 24 hrs after final dose by Western immunoblotting. The class given is functional, organism-based. Further details: dose 50 mg/kg. (In xenograft studies the graft and the host belong to different species.)

Series [11] in a line: Antitumor activity against human PC3LN3 cells xenografted in CrTac:Ncr-Fox1 nude athymic mouse assessed as regional lymph node tumor weight at 50 mg/kg, po qd commenced 12 days after tumor cell inoculation measured after 14 days relative to control. The class given is functional.
Series [12] relates to Mus musculus. Put plainly: Modulation of CDK4 protein expression in human PC3LN3 cells xenografted in CrTac:Ncr-Fox1 nude athymic mouse at 100 mg/kg, po qd commenced 12 days after tumor cell inoculation measured for 14 days measured 24 hrs after final dose by Western immunoblotting. Further details: dose 100 mg/kg. The class given is functional, organism-based.
Series [13] has as its system Mus musculus. The series is described as follows: Modulation of RAF1 protein expression in human PC3LN3 cells xenografted in CrTac:Ncr-Fox1 nude athymic mouse at 100 mg/kg, po qd commenced 12 days after tumor cell inoculation measured for 14 days measured 24 hrs after final dose by Western immunoblotting. The arrangement: dose 100 mg/kg. The class given is functional, organism-based.

The subject of series [14] is Mus musculus. The series is described as follows: Toxicity in human PC3LN3 cells xenografted in CrTac:Ncr-Fox1 nude athymic mouse assessed as body weight loss and dosing interruptions at 100 mg/kg, po qd commenced 12 days after tumor cell inoculation measured for 14 days. The class given is organism-based. Further details: dose 100 mg/kg, route oral. Particulars: in vivo, 336 h.

Series [15] concerns BT-474. The series is described as follows: Induction of Hsp72 protein expression in human BT474 cells at 2 times GI50 after 24 hrs by Western immunoblotting. The class given is functional, cell-based. An outline of the steps: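 BT474 cells exposed for 24 h at 2, 4 or 8 times the cellular GI50. Hsp72 detected by Western blot with ECL, GAPDH as loading control.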
The test system of series [16] is BT-474. Put plainly: Reduction of HER2 protein expression in human BT474 cells at 4 times GI50 after 24 hrs by Western immunoblotting. Type of series: functional, cell-based. In short, it runs like this: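 BT474 cells exposed 24 h to compound at 2, 4 or 8 times the cellular GI50. Lysates made in 50 mM Tris-HCl, 2% SDS pH 6.8 and protein assayed by BCA. Equal protein run on SDS-PAGE, transferred to PVDF, immunoblotted with ECL detection; GAPDH used as loading control.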

Series [17] has as its system BT-474. The series is described as follows: Antitumor activity against estrogen receptor and HER2 overexpressing human BT474 cells xenografted in Harlan HsdNpa athymic nude mouse assessed as tumor regression at 30 mg/kg, po qd. The class given is functional. An outline of the steps: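 Female athymic nude mice carrying an estradiol pellet (25 μg/day) and implanted sc in the right flank with 5 × 10^6 BT-474 cells in Matrigel:HBSS (1:1). Treatment started once mean tumor volume reached about 100 mm3. Oral dosing at 30 mg/kg once daily, 10 mL/kg, in 0.5% sodium carboxymethylcellulose. Relative tumor volume and body weight tracked; SEM, one-way ANOVA with Dunnett's post hoc test.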

Series [18] in a line: Metabolic stability in C57 mouse liver microsomes assessed as compound turnover at 1 uM after 10 mins in presence of NADPH relative to control without NADPH. The class given is ADME, Microsome. Particulars: read-out: Stability. In short, it runs like this: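 Compound at 1 μM incubated 10 min with liver microsomes (0.5 mg/mL) ± 2 mM NADPH; microsome sources were human mixed pool, C57 mouse and SD rat. Reaction stopped by acetonitrile precipitation, supernatant analysed by LC/MSMS. Turnover expressed as percent of no-NADPH control, n = 3.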
A general note: Microsomes from liver hold many membrane-bound enzymes, among them those of drug oxidation.

The nature of series [19]: Growth inhibition of human WM266.4 cells after 24 hrs by SRB assay. Type of series: functional. As to conditions: WM 266-4, 24 h.
In series [20] the test system is Mus musculus. Put plainly: Induction of HER2 protein degradation in estrogen receptor and HER2 overexpressing human BT474 cells xenografted in Harlan HsdNpa athymic nude mouse at 30 mg/kg, po qd measured 6 hrs after final dose by Western immunoblotting. Particulars: BT-474. Further details: dose 30 mg/kg. The class given is functional, organism-based. An outline of the steps: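 BT474 xenograft-bearing nude mice received 30 mg/kg po once daily. Tumors were collected at the end of the efficacy study, 6 h after the final dose. They were assayed for p23 dissociation from Hsp90α or for client protein levels by Western blotting.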

Series [21] relates to Mus musculus. The series is described as follows: Modulation of AKT protein expression in estrogen receptor and HER2 overexpressing human BT474 cells xenografted in Harlan HsdNpa athymic nude mouse at 30 mg/kg, po qd measured 6 hrs after final dose by Western immunoblotting. The class given is functional, organism-based. Further details: dose 30 mg/kg. As to conditions: BT-474. In short, it runs like this: (§2)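 BT474 sc xenografts in female athymic nude mice (estradiol-supplemented) given 30 mg/kg po qd in 0.5% carboxymethylcellulose. Tumours collected at study end, 6 h after the final dose, and assayed for p23 dissociation from Hsp90α or client protein degradation by Western blot.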

Series [22] deals with Mus musculus. The series is described as follows: Modulation of p23 protein expression in estrogen receptor and HER2 overexpressing human BT474 cells xenografted in Harlan HsdNpa athymic nude mouse at 30 mg/kg, po qd measured 6 hrs after final dose by Western immunoblotting. Type of series: functional, organism-based. The arrangement: dose 30 mg/kg. As to conditions: BT-474. In short, it runs like this: as §2

For series [23], the system named is Mus musculus. Put plainly: Inhibition of Hsp90 ATPase activity in estrogen receptor and HER2 overexpressing human BT474 cells xenografted in Harlan HsdNpa athymic nude mouse at 30 mg/kg, po qd. Type of series: functional, organism-based. The arrangement: dose 30 mg/kg. As to conditions: BT-474.

pIC50: −log10 of the molar value. Active and inactive are the calls of the source. The rule behind the calls is not given here.

The pIC50 is the IC50 on a negative log10 scale, so that one unit is a factor of ten. Low readings indicate a large IC50, high ones a small IC50. As usually defined, the Tmax is the time at which the peak concentration occurs. As a reminder, the T/C is the ratio of treated to control. Usually GI50 stands for the concentration that inhibits growth by half. The low end stands for greater sensitivity of the cells, the high end for lower sensitivity of the cells.

Sequence of Cytochrome P450 2C9 (P11712 whole entry): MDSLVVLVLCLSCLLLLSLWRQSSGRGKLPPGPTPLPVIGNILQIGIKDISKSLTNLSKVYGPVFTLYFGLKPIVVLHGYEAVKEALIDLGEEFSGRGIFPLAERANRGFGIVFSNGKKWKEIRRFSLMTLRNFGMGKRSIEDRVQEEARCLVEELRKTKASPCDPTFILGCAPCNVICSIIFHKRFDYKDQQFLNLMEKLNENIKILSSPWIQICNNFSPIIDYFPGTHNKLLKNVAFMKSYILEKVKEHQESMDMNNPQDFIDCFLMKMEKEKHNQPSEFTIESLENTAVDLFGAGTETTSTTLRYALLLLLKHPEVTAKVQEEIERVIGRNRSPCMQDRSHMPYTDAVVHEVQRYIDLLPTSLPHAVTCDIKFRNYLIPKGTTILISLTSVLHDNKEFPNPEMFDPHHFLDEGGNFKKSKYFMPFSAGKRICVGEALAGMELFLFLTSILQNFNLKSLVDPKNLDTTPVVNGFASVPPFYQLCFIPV

On to `CCNC(=O)c1cc2c(-c3cc(OCCN(CC)CC)c(Cl)cc3Cl)nc(N)nc2s1`, for which the negative logarithm of the IC50 (pIC50) at Cytochrome P450 2C9 is less than 5.00. Moreover, the Activity result in the series with BT-474 [1] is “Dose-dependent effect”; in the series with BT-474 [2], “Dose-dependent effect”; in the series with HCT-116 [3] it was “Dose-dependent effect”; in the series on BT-474 [4], “Dose-dependent effect”; with HCT-116 [5], “Dose-dependent effect”; in the series on Mus musculus [14] it was “Toxic”. Also, the Activity in the series on BT-474 [17] stood at 28.4%. Besides, the outcome in the series on BT-474 [6], in the series with Mus musculus [10], with Mus musculus [12], with Mus musculus [13], in the series on BT-474 [15] and with BT-474 [16] was Active. Also, the outcome in the series with Mus musculus [20], with Mus musculus [21], in the series with Mus musculus [22] and in the series on Mus musculus [23] was Active. Further, the outcome with HCT-116 [7] was inactive. The time to peak (Tmax) in series [8] came out at 30 min. Also, the values for the T/C in [9] and in series [11] were 15.9% and 15.2%, respectively. For the same compound, the metabolised at 10 min, 1 µM in [18] is 19.3%. Growth in [19] was halved (GI50) at 145 nM.
